Measured values from ChEMBL document CHEMBL4052629, “Scutellarin derivatives as apoptosis inducers: Design, synthesis and biological evaluation” (Eur J Med Chem, 2017).
The source made the active and inactive calls. The rule behind the calls is not given here.

Columns and labels:
HepG2 [1] = assay: Induction of apoptosis in human HepG2 cells assessed as reduction in c-IAP1 expression levels at 2 uM after 24 hrs by membrane-based sandwich immunoassay; format: functional, cell-based
Method in brief: (§1)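 HepG2 cells exposed to 2 μM for 24 h. Proteins extracted per kit protocol. Relative levels of 35 apoptosis-related proteins measured on a human apoptosis antibody array.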

HepG2 [2] = assay: Induction of apoptosis in human HepG2 cells assessed as nuclear fragmentation at 1.2 uM after 48 hrs by Hoechst 33258 staining-based fluorescent microscopic analysis; format: functional, cell-based
Method in brief: (§2)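 HepG2 cells grown on coverslips were treated for 48 h at 0.3, 0.6 or 1.2 μM, then fixed in 4% paraformaldehyde for 10 min. After PBS washes, cells were stained with Hoechst 33258 for 5 min and washed again. Nuclear morphology was examined by fluorescence imaging at 350 nm excitation and 460 nm emission.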

HepG2 [3] = assay: Induction of apoptosis in human HepG2 cells assessed as reduction in procaspase-3 expression levels at 2 uM after 24 hrs by membrane-based sandwich immunoassay; format: functional, cell-based; method in brief: as §1
HepG2 [4] = assay: Induction of apoptosis in human HepG2 cells assessed as early apoptotic cells at 1.2 uM after 72 hrs by Annexin V-APC/7-AAD or propidium iodide staining-based flow cytometric analysis (reference value: 1.87%); format: functional
HepG2 [5] = assay: Induction of apoptosis in human HepG2 cells assessed as reduction in mitochondrial membrane potential at 0.6 uM after 48 hrs by JC-1 staining-based flow cytometric analysis (reference value: 1.6%); format: functional; design: scale not given: the % may be the effect or the level left
Method in brief: (§3)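 HepG2 cells cultured overnight, then incubated in triplicate with 0, 0.3, 0.6 or 1.2 μM, or vehicle, for 48 h. Stained with the cationic dye JC-1. Flow cytometry gave the percentage of cells with healthy versus collapsed mitochondrial membrane potential.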

HepG2 [6] = assay: Induction of apoptosis in human HepG2 cells assessed as reduction in mitochondrial membrane potential at 1.2 uM after 48 hrs by JC-1 staining-based flow cytometric analysis (reference value: 1.6%); format: functional; design: scale not given: the % may be the effect or the level left; method in brief: as §3
HepG2 [7] = assay: Induction of apoptosis in human HepG2 cells assessed as chromatin condensation at 0.3 to 0.6 uM after 48 hrs by Hoechst 33258 staining-based fluorescent microscopic analysis; format: functional, cell-based; method in brief: as §2
HepG2 [8] = assay: Cell cycle arrest in human HepG2 cells assessed as accumulation at G2/M phase at 0.6 uM after 72 hrs by propidium iodide staining-based flow cytometric analysis (reference value: 21.4%); format: functional
Method in brief: (§4)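 Concentrations used were 0, 0.3, 0.6 and 1.2 μM in HepG2 and 0, 0.16, 0.31 and 1.25 μM in PC-3, with untreated cells as control, for 72 h. Cells were trypsinized, washed in PBS, fixed in cold ethanol at 4 °C overnight, then incubated 30 min in PBS containing RNase A and propidium iodide. DNA content was read by flow cytometry to give phase distribution.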

HepG2 [9] = assay: Induction of apoptosis in human HepG2 cells assessed as reduction in mitochondrial membrane potential at 0.3 uM after 48 hrs by JC-1 staining-based flow cytometric analysis (reference value: 1.6%); format: functional; design: scale not given: the % may be the effect or the level left; method in brief: as §3
HepG2 [10] = assay: Induction of apoptosis in human HepG2 cells assessed as late apoptotic cells at 1.2 uM after 72 hrs by Annexin V-APC/7-AAD or propidium iodide staining-based flow cytometric analysis (reference value: 4.14%); format: functional
HepG2 [11] = assay: Cell cycle arrest in human HepG2 cells assessed as accumulation at S phase at 0.3 uM after 72 hrs by propidium iodide staining-based flow cytometric analysis (reference value: 44.6%); format: functional; method in brief: as §4
HepG2 [12] = assay: Induction of apoptosis in human HepG2 cells assessed as reduction in mitochondrial membrane potential after 48 hrs by JC-1 staining-based flow cytometric analysis; format: functional, cell-based; method in brief: as §3
HepG2 [13] = assay: Induction of apoptosis in human HepG2 cells assessed as reduction in survivin expression levels at 2 uM after 24 hrs by membrane-based sandwich immunoassay; format: functional, cell-based; method in brief: as §1
HepG2 [14] = assay: Induction of apoptosis in human HepG2 cells after 72 hrs by Annexin V-APC/7-AAD or propidium iodide staining-based flow cytometric analysis; format: functional, cell-based
HepG2 [15] = assay: Induction of apoptosis in human HepG2 cells assessed as late apoptotic cells at 0.6 uM after 72 hrs by Annexin V-APC/7-AAD or propidium iodide staining-based flow cytometric analysis (reference value: 4.14%); format: functional
HepG2 [16] = assay: Induction of apoptosis in human HepG2 cells assessed as reduction in Hsp60 expression levels at 2 uM after 24 hrs by membrane-based sandwich immunoassay; format: functional, cell-based
Method in brief: (§5)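 HepG2 cells treated at 2 μM for 24 h; protein extracts prepared per the kit protocol. Relative levels of 35 apoptosis-related proteins measured with a human apoptosis antibody array.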

HepG2 [17] = assay: Induction of apoptosis in human HepG2 cells assessed as necrotic cells at 0.3 uM after 72 hrs by Annexin V-APC/7-AAD or propidium iodide staining-based flow cytometric analysis (reference value: 1.87%); format: functional
HepG2 [18] = assay: Induction of apoptosis in human HepG2 cells assessed as late apoptotic cells at 0.3 uM after 72 hrs by Annexin V-APC/7-AAD or propidium iodide staining-based flow cytometric analysis (reference value: 4.14%); format: functional
HepG2 [19] = assay: Induction of apoptosis in human HepG2 cells assessed as reduction in Hsp27 expression levels at 2 uM after 24 hrs by membrane-based sandwich immunoassay; format: functional, cell-based; method in brief: as §5
PC-3 [20] = assay: Induction of apoptosis in human PC3 cells assessed as reduction in mitochondrial membrane potential at 1.25 uM after 48 hrs by JC-1 staining-based flow cytometric analysis (reference value: 1.86%); format: functional; design: scale not given: the % may be the effect or the level left
Method in brief: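 After overnight culture, PC-3 cells were treated in triplicate with 0, 0.16, 0.31 or 1.25 μM, or vehicle, for 48 h. They were then loaded with JC-1, and the proportion with depolarized mitochondrial membrane potential was counted by flow cytometry.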

PC-3 [21] = assay: Induction of apoptosis in human PC3 cells assessed as viable cells at 0.31 uM after 72 hrs by Annexin V-APC/7-AAD or propidium iodide staining-based flow cytometric analysis (reference value: 88.74%); format: functional; settings: PC-3, 72 h, read-out: Activity
L02 = assay: Induction of apoptosis in human LO2 cells assessed as early apoptotic cells at 1.25 uM after 72 hrs by Annexin V-FITC/7-AAD or propidium iodide staining-based flow cytometric analysis (reference value: 3.65%); format: cell-based; settings: l02, 72 h
PC-3 [22] = assay: Induction of apoptosis in human PC3 cells assessed as nuclear fragmentation at 0.16 to 1.25 uM after 48 hrs by Hoechst 33258 staining-based fluorescent microscopic analysis; format: functional, cell-based
Method in brief: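 PC-3 cells grown on sterile cover slips were exposed to 0, 0.16, 0.31 or 1.25 μM, or vehicle, for 48 h. Then fixed with 4% paraformaldehyde for 10 min, washed twice in PBS, stained with Hoechst 33258 for 5 min and washed again. Nuclei imaged at 350 nm excitation and 460 nm emission.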

PC-3 [23] = assay: Induction of apoptosis in human PC3 cells assessed as viable cells at 0.16 uM after 72 hrs by Annexin V-APC/7-AAD or propidium iodide staining-based flow cytometric analysis (reference value: 88.74%); format: functional; settings: PC-3, 72 h, read-out: Activity
PC-3 [24] = assay: Cell cycle arrest in human PC3 cells assessed as accumulation at S phase at 0.16 uM after 72 hrs by propidium iodide staining-based flow cytometric analysis (reference value: 36.46%); format: functional; method in brief: as §4
PC-3 [25] = assay: Induction of apoptosis in human PC3 cells assessed as necrotic cells at 1.25 uM after 72 hrs by Annexin V-APC/7-AAD or propidium iodide staining-based flow cytometric analysis (reference value: 2.43%); format: functional

SMILES: O=C(NCCCOc1no[n+]([O-])c1S(=O)(=O)c1ccccc1)[C@H]1O[C@@H](Oc2cc3oc(-c4ccc(OCc5ccccc5)cc4)cc(=O)c3c(O)c2OCc2ccccc2)[C@H](O)[C@@H](O)[C@@H]1O
- Activity (HepG2 [1]): Active
- Activity (HepG2 [2]): Active
- Activity (HepG2 [3]): Active
- Activity (HepG2 [4]): 13.46%
- Activity (HepG2 [5]): 31.12%
- Activity (HepG2 [6]): 58.47%
- Activity (HepG2 [7]): Active
- Activity (HepG2 [8]): 17.54%
- Activity (HepG2 [9]): 15.14%
- Activity (HepG2 [10]): 39.16%
- Activity (HepG2 [11]): 47.14%
- Activity (HepG2 [12]): Dose-dependent effect
- Activity (HepG2 [13]): Active
- Activity (HepG2 [14]): Dose-dependent effect
- Activity (HepG2 [15]): 19.97%
- Activity (HepG2 [16]): Active
- Activity (HepG2 [17]): 3.85%
- Activity (HepG2 [18]): 13.5%
- Activity (HepG2 [19]): Active

SMILES: COc1ccc(-c2cc(=O)c3c(O)c(OC)c(O[C@@H]4O[C@H](C(=O)NCCOc5no[n+]([O-])c5S(=O)(=O)c5ccccc5)[C@@H](O)[C@H](O)[C@H]4O)cc3o2)cc1
- Activity (PC-3 [20]): 61.01%
- viability at 0.31 µM (PC-3 [21]): 61.6%
- Activity (L02): 17.35%
- Activity (PC-3 [22]): Active
- viability at 0.16 µM (PC-3 [23]): 79.1%
- Activity (PC-3 [24]): 38.34%
- Activity (PC-3 [25]): 5.21%
